Converted amounts (≈) assume the structure as drawn.
Tests used:
ACHN = assay: Cytotoxicity against human ACHN cells after 72 hrs by CCK8 assay; assay type: functional, cell-based
Procedure, shortened: (§1)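 Renal cancer lines ACHN, 786-O and OS-RC-2; cell viability read by CCK-8 assay, with sorafenib as positive control.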

786-0 = assay: Cytotoxicity against human 786-O cells after 72 hrs by CCK8 assay; assay type: functional, cell-based; conditions: 786-0, 72 h; procedure, shortened: as §1
OS-RC-2 = assay: Cytotoxicity against human OS-RC2 cells after 72 hrs by CCK8 assay; assay type: functional, cell-based; conditions: OS-RC-2, 72 h; procedure, shortened: as §1
HepG2 = assay: Cytotoxicity against human HepG2 cells after 6 days by MTT assay; assay type: functional, cell-based; conditions: HepG2, 144 h
Procedure, shortened: (§2)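 HepG-2 and SGC7901 cells; growth inhibition read by MTT method, with 5-fluorouracil as positive control.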

SGC-7901 = assay: Cytotoxicity against human SGC7901 cells after 6 days by MTT assay; assay type: functional, cell-based; conditions: SGC-7901, 144 h; procedure, shortened: as §2
Escherichia coli = assay: Antimicrobial activity against Escherichia coli ATCC 25922 after 24 hrs by serial dilution method; assay type: functional; conditions: ATCC 25922, 24 h
Procedure, shortened: (§3)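 Serial broth dilution in 96-well microtiter plates. Compounds and controls are dissolved in DMSO as stock. Bacteria are grown overnight at 37 °C, then diluted to 10^6 cfu/mL. E. coli and S. aureus are grown in Luria–Bertani broth. P. multocida and E. rhusiopathiae are grown in trypticase soy broth with 10% calf serum. Plates are incubated at 37 °C for 24 h and read at 630 nm.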

Staphylococcus aureus = assay: Antimicrobial activity against Staphylococcus aureus subsp. aureus Rosenbach ATCC 25923 after 24 hrs by serial dilution method; assay type: functional; conditions: Rosenbach ATCC 25923, 24 h; procedure, shortened: as §3
[1] = test system: Erysipelothrix rhusiopathiae; assay: Antimicrobial activity against Erysipelothrix rhusiopathiae ATCC 19414 after 24 hrs by serial dilution method; assay type: functional; conditions: ATCC 19414, 24 h; procedure, shortened: as §3
Pasteurella multocida = assay: Antimicrobial activity against Pasteurella multocida subsp. multocida ATCC 43137 after 24 hrs by serial dilution method; assay type: functional; conditions: ATCC 43137, 24 h; procedure, shortened: as §3

Structure (SMILES): C=C(C=O)[C@]1(O)C[C@@]2(C)C(=CC1=O)C=C[C@H](OC(=O)/C=C/C(C)=C/[C@@H](C)CC)[C@@H]2C
- IC50 (ACHN): 4300 nM
- IC50 (786-0): 2500 nM
- IC50 (OS-RC-2): 3700 nM
- IC50 (HepG2): 1400 nM
- IC50 (SGC-7901): 1400 nM
- MIC (Escherichia coli): > 100 µg/mL
- MIC (Staphylococcus aureus): 1.5 µg/mL (≈ 3.64 µM)
- MIC [1]: 13 µg/mL (≈ 31.5 µM)
- MIC (Pasteurella multocida): 13 µg/mL (≈ 31.5 µM)

From ChEMBL document CHEMBL4145582, “Cytotoxic and Antibacterial Eremophilane Sesquiterpenes from the Marine-Derived Fungus Cochliobolus lunatus SCSIO41401” (J Nat Prod, 2018)
